This is a sample that favours compounds with a hit; in the whole collection about 4.8% have one here.
ATG4B inhibitor: inhibitors of human ATG4B cysteine protease; Q9Y4P1; ATG4B cleavage of LC3-PLA2, NBD-HPC fluorescence, 1 h; inhibition, % at 8.33 µM; 340,000 tested, 0.51% active; AID 504462; in the data active = inhibition above about 40%
Target sequence (Q9Y4P1 whole entry, looked up): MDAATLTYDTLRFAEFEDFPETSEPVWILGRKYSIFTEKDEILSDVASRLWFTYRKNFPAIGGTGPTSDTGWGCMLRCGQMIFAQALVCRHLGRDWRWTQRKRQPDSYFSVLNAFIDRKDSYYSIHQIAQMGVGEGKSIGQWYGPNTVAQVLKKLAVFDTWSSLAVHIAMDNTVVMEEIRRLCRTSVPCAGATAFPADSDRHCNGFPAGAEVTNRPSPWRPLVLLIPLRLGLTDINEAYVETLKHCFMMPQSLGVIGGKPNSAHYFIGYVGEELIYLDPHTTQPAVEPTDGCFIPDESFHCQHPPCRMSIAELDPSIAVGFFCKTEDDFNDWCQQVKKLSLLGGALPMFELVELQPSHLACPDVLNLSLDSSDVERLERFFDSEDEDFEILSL
NLRP3 yeast inh: blocks the NALP3 inflammasome reconstituted in yeast | Yeast reconstituted NLRP3/ASC/caspase-1, beta-gal luminescence, 24 h | inhibition, % at 10 µM | 330,000 tested, 0.39% active;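 active = inhibition of 50% or more; inactive = inhibition below 50%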;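 also: plate controls were induced DMSO wells for no effect and uninduced yeast grown without galactose for full effect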
UCH37 DUB inh: human UCH37 deubiquitinating enzyme inhibition; Q9Y5K5; purified proteasome/UCH37, Ub-AMC cleavage fluorescence; inhibition, % (test concentration not listed); 330,000 tested, 0.33% active; AID 588478;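 active = mean inhibition over replicate wells above about 20%, limit read from the data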;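 also: 0% = compound-free wells with enzyme and 100% = wells lacking proteasome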
Target sequence (Q9Y5K5 whole entry, looked up): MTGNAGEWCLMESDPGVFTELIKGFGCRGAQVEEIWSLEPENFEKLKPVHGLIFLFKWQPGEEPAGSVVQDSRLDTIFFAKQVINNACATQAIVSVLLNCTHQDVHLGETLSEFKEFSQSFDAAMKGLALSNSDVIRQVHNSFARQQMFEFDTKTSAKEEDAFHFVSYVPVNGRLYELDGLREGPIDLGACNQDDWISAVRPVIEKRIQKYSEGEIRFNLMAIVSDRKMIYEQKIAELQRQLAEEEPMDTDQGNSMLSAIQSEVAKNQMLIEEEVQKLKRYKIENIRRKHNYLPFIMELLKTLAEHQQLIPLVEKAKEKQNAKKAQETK
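system = Proteasome-associated human UCH37 deubiquitinase | amount = 0.15 nM proteasome as dispensed | medium = pH 7.4 Tris-HCl (50 mM) with ovalbumin, ATP-MgCl2, DTT | incubation = 30 min preincubation with enzyme, 25 min cleavage at room temperature | detection = AMC fluorescence 355/460 nm | read-out basis = percent inhibition | controls = no-proteasome and no-compound wells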
Calb FLC: C. albicans growth modulation with fluconazole. C. albicans CaCi-2 (fluconazole-resistant clinical isolate) + fluconazole, Alamar Blue growth, 48 h. growth inhibition, % (concentration not given with the values). 300,000 tested, 0.57% active. AID 1979;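 active = growth inhibition above about 58% in most replicates, limit read from the data, passing the limit was not always enough; inconclusive = exactly half the replicates above a set limit; inactive = most replicates below a set limit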;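 also: all wells also contain fluconazole at 8 µg/ml as a sub-toxic cotreatment; 0% = median of DMSO wells and 100% = median of geldanamycin control wells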
NALP1 inh: NALP1 inhibition | S. cerevisiae NALP1/ASC/caspase-1 growth, X-gal OD620, 72 h | inhibition, % at 10 µM | 280,000 tested, 0.61% active | AID 2071; in the data active = inhibition mostly above about 24%, no sharp cut-off; inactive = mostly below about 32%
ALR H2O2 inh: blocks human ALR sulfhydryl oxidase activity | P55789 | purified ALR, DTT oxidation, H2O2 HRP-luminol luminescence | inhibition, % (concentration not given with the values) | 290,000 tested, 3.8% active | AID 485317;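 active = mean replicate inhibition above about 79%, with every replicate also reaching it, limit read from the data; inconclusive = only one of the two criteria met; inactive = mean below limit and not every replicate reaching it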
Active calls of the source: *; u = inconclusive; x = not tested or not shown.

SMILES | ATG4B inhibitor | NLRP3 yeast inh | UCH37 DUB inh | Calb FLC | NALP1 inh | ALR H2O2 inh
Cc1c(O)ccc(C=NNc2nc(-c3cccnc3)nc3ccccc23)c1O | x | x | 2.3 | x | x | x
Cc1ccc2c(c1)C(c1ccncc1)=NNC(c1ccccc1)=N2 | 3.4 | 15.2 | 3.0 | -10.1 | 12.9 | 1.6
Fc1ccccc1NC(=S)NCCc1cccc(Cl)c1 | 16.9 | 16.0 | -1.9 | -24.5 | 29.8* | 3.2
Clc1ccccc1-c1nc(NN=Cc2cccnc2)c2ccccc2n1 | x | x | 6.2 | x | x | x
CCN(Cc1ccccc1)c1ccc(C=NN2CCOCC2)cc1 | x | x | 2.5 | x | x | x
CC1(C)SC(=S)N(N=Cc2ccccc2)C1N(O)C(=O)Nc1ccc([N+](=O)[O-])cc1 (configuration not stated) | x | x | 7.6 | x | x | x
C(#Cc1ccccc1)C[N+]1(CC#Cc2ccccc2)CCCCC1 | 3.2 | 2.3 | 3.9 | 82.1* | 11.4 | -3.2
O=C(CN1C(=O)NC2NC(=O)NC21)NN=Cc1ccccc1O (configuration not stated) | x | x | -55.7 | x | x | x
O=C(CSc1nc(=O)n(CCCN2CCOCC2)c2c1CCC2)Nc1ccccc1F | 0.3 | 15.4 | 4.2 | -3.5 | x | 10.3
O=C(O)CC/C(=C\c1cc([N+](=O)[O-])ccc1Cl)c1nc2ccccc2s1 | 17.5 | x | 7.6 | 47.2 | 30.2 | 96.4*
O=C(Cc1ccccc1)N1CCN=C1SCc1cccc([N+](=O)[O-])c1 | 0.9 | -11.2 | 3.2 | -4.1 | -1.7 | 98.0*
CCN(CC)c1ccc(NC(=O)c2ccc(NC(=O)C3CCCO3)cc2)c(C)c1 (configuration not stated) | -11.1 | x | 2.7 | x | 14.6 | 99.1*
Cc1ccn2c(Nc3ccccc3C)c(-c3cccnc3)nc2c1 | 2.9 | -4.8 | -16.6 | 31.5 | 20.2 | 96.9*
Nc1ccc(Oc2ccc3c(c2)OCO3)cc1 | -10.1 | 8.7 | 1.7 | 0.2 | 3.9 | 98.9*
O=C(COC(=O)c1ccc([N+](=O)[O-])o1)NC1CCS(=O)(=O)C1 (configuration not stated) | -15.3 | 4.7 | 24.9* | 12.2 | 22.3 | x
COC(=O)C1=NN(N=O)C2(CC(=O)N(c3cc(C)cc(C)c3)C2=O)C1 (configuration not stated) | -1.6 | 2.0 | 3.4 | -7.2 | 0.1 | 84.6*
O=C(CSCCc1ccccn1)Nc1ccccn1 | -1.5 | 5.6 | -1.9 | 16.2 | 0.4 | 98.2*
Cc1oc(-c2ccccc2F)nc1CS(=O)(=O)CC(=O)NC(C)CCc1ccccc1 (configuration not stated) | -14.9 | -6.6 | -1.4 | 4.6 | 5.6 | -7.8
O=c1[nH]c(SCc2ccccc2Cl)nc2c1CCCC2 | 17.7 | 2.9 | -2.7 | 48.1 | 13.5 | 43.8
COc1cc(-c2oc3cc(O)cc(O)c3c(=O)c2O[C@@H]2O[C@H](COC3O[C@@H](C)[C@H](O)[C@@H](O)[C@H]3O)[C@@H](O)[C@H](O)[C@H]2O)ccc1O (some centres not stated) | 0.7 | 14.0 | 3.7 | x | x | 93.6*
COc1ccc(NS(=O)(=O)c2cccc(C(=O)N/N=C(/C)c3ccc(-n4ccnc4)cc3)c2)cc1 | -5.3 | x | -11.2 | x | x | x
Cc1nc(SCC(=O)c2ccccc2)[nH]c(=O)c1Oc1ccc(Cl)cc1 | 11.7 | 3.4 | 7.3 | 0.4 | 11.9 | 1.5
COc1ccc(-c2cc3ccccc3[nH]2)cc1 | 1.5 | 14.0 | 2.5 | 32.3 | 7.9 | 0.4
Cc1ccc(SCc2c(C#N)c3ccccc3n2C)cc1 | 7.3 | 14.5 | 0.9 | 1.5 | 8.0 | 99.4*
Cc1nc(Cl)cc(NN=Cc2ccccc2)n1 | x | x | 2.8 | x | x | x
SMILES | ATG4B inhibitor | NLRP3 yeast inh | UCH37 DUB inh | Calb FLC | NALP1 inh | ALR H2O2 inh
Cc1nc2cccc(C(=O)Oc3ccc([N+](=O)[O-])cc3)c2o1 | 6.0 | -20.5 | 3.7 | 4.0 | 5.1 | 97.1*
Cc1nc(Sc2nnnn2C)c2c3c(sc2n1)CCC3 | 5.6 | 13.8 | -15.7 | x | 21.3 | 94.2*
COc1cc(/C=C2/C(=O)N(c3ccc(C(=O)O)cc3)N=C2C)cc(OC)c1O | 3.7 | 13.4 | 9.9 | 8.0 | 7.4 | 92.9*
CCc1nnc(N/N=C/c2cc(Br)c(O)cc2O)n1N | 2.8 | -4.7 | x | 22.5 | -7.7 | 82.6*
OC1C=CSc2nc3ccccc3n21 (configuration not stated) | -5.7 | 5.2 | 1.1 | 0.6 | 4.5 | 86.0*
C/C(=N\NC(=O)CCC(=O)Nc1ccc(C)c(C)c1)C1CC1 | -8.4 | 16.4 | x | 123.5* | 12.8 | 5.5
O=C(CSc1nc2ccccc2o1)NN=Cc1ccccc1 | x | x | 2.4 | x | x | x
CC(=O)Oc1oc(-c2ccccc2)nc1C=Nc1ccccn1 | x | x | 4.2 | x | x | x
NC(=S)N/N=C/c1ccc(/C=N/NC(N)=S)cc1 | 9.9 | 12.1 | x | -4.7 | -17.1 | -3.1
N=c1oc2ccccc2cc1-c1nc2ccccc2c(=O)[nH]1 | -10.5 | 14.8 | 0.1 | -7.5 | -19.0 | 93.7*
CC1=CC(c2ccc(Cl)cc2)n2nc(NS(=O)(=O)c3ccc(C)cc3)nc2N1 (configuration not stated) | 0.1 | 14.1 | -300.3 | 23.3 | 17.3 | 96.4*
O=C(Cc1ccccc1)Nc1ccc(NC(=O)c2ccccc2)nc1 | -2.1 | 19.2 | -1.4 | -1.8 | 1.2 | -8.6
COc1ccc(NC(=O)C(=O)NN=C(C)CC(=O)Nc2ccccn2)c(OC)c1 | x | x | 4.2 | x | x | x
COc1ccc(S(=O)(=O)Oc2cccc(C=N/N=C3/NC(=O)C(CC(=O)O)S3)c2)cc1 (configuration not stated) | x | x | 8.5 | x | x | x
C(=NN(c1ccccc1)c1ccccc1)c1ccccn1 | x | x | 1.8 | x | x | x
Cc1[nH]c2ccccc2c1Cc1n[nH]c(=S)o1 | -3.9 | -2.3 | 1.5 | -0.6 | 3.5 | 96.1*
Clc1ccc2c(N/N=C/c3cccnc3)ccnc2c1 | -4.0 | 25.5 | x | 43.7 | 7.7 | -8.8
CN1CCc2cccc3c2C1Cc1ccc(O)c(O)c1-3 (configuration not stated) | -7.1 | 48.0 | -0.9 | x | 34.4 | 98.1*
COc1cc(C=NNC(=O)C[n+]2ccccc2)cc(OC)c1OC | x | x | 3.9 | x | x | x
Cc1ccc(-n2nc3c(N4CCC(C(=O)NCCc5cccs5)CC4)nnc(C)c3c2C)cc1 | -7.7 | 0.9 | x | -6.6 | 29.2 | -4.0
Cc1ccnc(N/C=C(/NC(=O)c2ccccc2)C(=O)NN=Cc2ccc(Cl)cc2)n1 | x | x | 8.2 | x | x | x
NC(=O)c1ccsc1NC(=O)COC(=O)Cc1cccc2ccccc12 | -16.2 | -1.7 | 1.8 | u | 16.6 | 96.8*
CCC(C)NC(=O)c1c(N)n(N=Cc2cccnc2)c2nc3ccccc3nc12 (configuration not stated) | x | x | -102.3 | x | x | x
CC(C)(C)c1ccc(C(=O)CC(=O)c2cc(Cl)ccc2O)cc1 | -0.5 | 14.3 | 1.1 | 106.3* | -8.9 | -2.6
CC(=O)Nc1ccc(NC(=O)CC2Nc3cccc4cccc(c34)NC2=O)cc1 (configuration not stated) | -16.8 | 17.9 | 4.2 | 0.8 | 9.4 | 85.7*
CCOc1cccc(C2C(C(=O)c3ccc(C)o3)=C(O)C(=O)N2Cc2ccccc2)c1 (configuration not stated) | -4.2 | 13.6 | 5.6 | 14.1 | -4.2 | x
CCCCCCCCCC(=O)NN=C(C)c1cccnc1 | x | x | 6.3 | x | x | x

Screens deposited in PubChem BioAssay by several laboratories.
